From ChEMBL document CHEMBL5678802, “Small-molecule p21-activated kinase inhibitor PF-3758309 is a potent inhibitor of oncogenic signaling and tumor growth” (Proc Natl Acad Sci U S A, 2010)
The source made the active and inactive calls. No cut-off for these calls is given here.

Tests used:
SW-403 = test: Antiproliferative activity against human SW403 cells assessed as inhibition of cell proliferation incubated for 3 days by CellTiter-Glo Luminescent Cell Viability Assay; format: functional, cell-based; conditions: SW-403, 72 h
Summary of the method: (§1)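 Cells of each line were plated in 384-well plates on day 1 and exposed to compound from day 2 for 3 days. On day 5 all medium was aspirated. Viable cell number was read by CellTiter-Glo luminescence, which quantifies cellular ATP.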

Caco-2 = test: Antiproliferative activity against human Caco-2 cells assessed as inhibition of cell proliferation incubated for 3 days by CellTiter-Glo Luminescent Cell Viability Assay; format: functional, cell-based; conditions: Caco-2, 72 h
Summary of the method: (§2)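 Cancer cell lines seeded in 384-well plates on day 1; compound added on day 2 and left for 3 days. On day 5 all medium was aspirated, and viable cells were quantified by CellTiter-Glo luminescence, which measures cellular ATP. Dose-dependent effects on proliferation were determined.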

NCI-H1581 = test: Antiproliferative activity against human NCI-H1581 cells assessed as inhibition of cell proliferation incubated for 3 days by CellTiter-Glo Luminescent Cell Viability Assay; format: functional, cell-based; conditions: NCI-H1581, 72 h; summary of the method: as §2
NCI-H82 = test: Antiproliferative activity against human NCI-H82 cells assessed as inhibition of cell proliferation incubated for 3 days by CellTiter-Glo Luminescent Cell Viability Assay; format: functional, cell-based; conditions: NCI-H82, 72 h; summary of the method: as §1
NCI-H2087 [1] = test: Antiproliferative activity against human NCI-H2087 cells assessed as inhibition of cell proliferation incubated for 3 days by CellTiter-Glo Luminescent Cell Viability Assay; format: functional, cell-based; conditions: NCI-H2087, 72 h; summary of the method: as §1
NCI-H441 = test: Antiproliferative activity against human NCI-H441 cells assessed as inhibition of cell proliferation incubated for 3 days by CellTiter-Glo Luminescent Cell Viability Assay; format: functional, cell-based; conditions: NCI-H441, 72 h; summary of the method: as §1
NCI-H358 = test: Antiproliferative activity against human NCI-H358 cells assessed as inhibition of cell proliferation incubated for 3 days by CellTiter-Glo Luminescent Cell Viability Assay; format: functional, cell-based; conditions: NCI-H358, 72 h; summary of the method: as §1
NCI-H23 = test: Antiproliferative activity against human NCI-H23 cells assessed as inhibition of cell proliferation incubated for 3 days by CellTiter-Glo Luminescent Cell Viability Assay; format: functional, cell-based; conditions: NCI-H23, 72 h; summary of the method: as §1
Calu-1 = test: Antiproliferative activity against human Calu-1 cells assessed as inhibition of cell proliferation incubated for 3 days by CellTiter-Glo Luminescent Cell Viability Assay; format: functional, cell-based; conditions: Calu-1, 72 h; summary of the method: as §2
PSN1 = test: Antiproliferative activity against human PSN1 cells assessed as inhibition of cell proliferation incubated for 3 days by CellTiter-Glo Luminescent Cell Viability Assay; format: functional, cell-based; conditions: PSN1, 72 h; summary of the method: as §1
PaTu 8988t = test: Antiproliferative activity against human PaTu 8988t cells assessed as inhibition of cell proliferation incubated for 3 days by CellTiter-Glo Luminescent cell viability assay; format: functional, cell-based; conditions: 72 h; summary of the method: as §1
HuP-T3 = test: Antiproliferative activity against human HuP-T3 cells assessed as inhibition of cell proliferation incubated for 3 days by CellTiter-Glo Luminescent Cell Viability Assay; format: functional, cell-based; conditions: HuP-T3, 72 h; summary of the method: as §2
NCI-H1395 = test: Inhibition of anchorage independent cell growth in human NCI-H1395 cells incubated for 6 days by Alamar blue reagent based fluorescence plate reader analysis; format: functional; conditions: NCI-H1395, 144 h
NCI-H1650 = test: Inhibition of anchorage independent cell growth in human NCI-H1650 cells incubated for 6 days by Alamar blue reagent based fluorescence plate reader analysis; format: functional; conditions: NCI-H1650, 144 h
NCI-H2087 [2] = test: Inhibition of anchorage independent cell growth in human NCI-H2087 cells incubated for 6 days by Alamar blue reagent based fluorescence plate reader analysis; format: functional; conditions: NCI-H2087, 144 h
SK-BR-3 = test: Antiproliferative activity against human SK-BR-3 cells assessed as inhibition of cell proliferation incubated for 3 days by CellTiter-Glo Luminescent Cell Viability Assay; format: functional, cell-based; conditions: SK-BR-3, 72 h; summary of the method: as §1
[3] = target: Serine/threonine-protein kinase Chk2 (Homo sapiens, UniProt O96017); test: Inhibition of human CHK2 in presence of ATP relative to control; conditions: concentration not given here
Serine/threonine-protein kinase Chk2, sequence (O96017 whole entry): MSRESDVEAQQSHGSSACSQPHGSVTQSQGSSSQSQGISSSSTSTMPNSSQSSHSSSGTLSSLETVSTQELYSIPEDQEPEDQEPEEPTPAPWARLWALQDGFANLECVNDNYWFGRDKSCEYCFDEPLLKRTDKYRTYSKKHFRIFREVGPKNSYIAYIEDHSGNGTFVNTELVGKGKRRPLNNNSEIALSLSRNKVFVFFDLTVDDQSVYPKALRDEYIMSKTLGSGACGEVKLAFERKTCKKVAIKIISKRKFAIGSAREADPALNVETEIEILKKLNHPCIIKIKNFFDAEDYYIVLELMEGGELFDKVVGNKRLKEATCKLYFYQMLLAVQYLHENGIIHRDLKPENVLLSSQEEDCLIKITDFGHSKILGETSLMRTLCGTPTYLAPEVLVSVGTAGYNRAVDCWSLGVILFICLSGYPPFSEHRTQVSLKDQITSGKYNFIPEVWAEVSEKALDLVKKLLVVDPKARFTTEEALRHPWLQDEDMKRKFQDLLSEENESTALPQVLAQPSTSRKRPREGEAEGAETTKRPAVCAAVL

[4] = target: T1, Protein kinase C theta type (Homo sapiens, UniProt Q04759); test: Inhibition of human PKCtheta in presence of ATP relative to control; conditions: concentration not given here
Target sequence in this assay (Q04759 whole entry, looked up): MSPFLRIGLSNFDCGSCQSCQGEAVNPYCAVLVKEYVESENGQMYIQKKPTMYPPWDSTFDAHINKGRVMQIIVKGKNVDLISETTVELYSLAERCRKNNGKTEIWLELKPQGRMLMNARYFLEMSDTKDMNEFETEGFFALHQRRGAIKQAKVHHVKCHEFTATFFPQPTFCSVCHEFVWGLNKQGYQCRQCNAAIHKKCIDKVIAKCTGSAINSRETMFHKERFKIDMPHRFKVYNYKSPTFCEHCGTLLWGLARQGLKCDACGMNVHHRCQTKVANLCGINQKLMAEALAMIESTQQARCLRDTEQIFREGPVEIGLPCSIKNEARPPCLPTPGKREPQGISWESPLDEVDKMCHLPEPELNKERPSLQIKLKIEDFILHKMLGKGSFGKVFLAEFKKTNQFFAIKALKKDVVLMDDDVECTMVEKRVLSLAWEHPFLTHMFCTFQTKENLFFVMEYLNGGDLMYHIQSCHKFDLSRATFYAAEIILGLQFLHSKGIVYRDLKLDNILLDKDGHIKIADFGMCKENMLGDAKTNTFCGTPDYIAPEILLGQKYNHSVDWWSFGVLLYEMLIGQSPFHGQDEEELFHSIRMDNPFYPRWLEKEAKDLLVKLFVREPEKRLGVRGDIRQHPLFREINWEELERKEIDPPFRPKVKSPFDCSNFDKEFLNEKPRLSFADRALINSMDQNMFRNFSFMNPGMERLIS

[5] = target: Serine/threonine-protein kinase N1 (Homo sapiens) (UniProt Q16512); test: Inhibition of human PRK1 in presence of ATP relative to control; conditions: concentration not given here
Serine/threonine-protein kinase N1 (Homo sapiens), sequence (Q16512 2-942 limits assumed): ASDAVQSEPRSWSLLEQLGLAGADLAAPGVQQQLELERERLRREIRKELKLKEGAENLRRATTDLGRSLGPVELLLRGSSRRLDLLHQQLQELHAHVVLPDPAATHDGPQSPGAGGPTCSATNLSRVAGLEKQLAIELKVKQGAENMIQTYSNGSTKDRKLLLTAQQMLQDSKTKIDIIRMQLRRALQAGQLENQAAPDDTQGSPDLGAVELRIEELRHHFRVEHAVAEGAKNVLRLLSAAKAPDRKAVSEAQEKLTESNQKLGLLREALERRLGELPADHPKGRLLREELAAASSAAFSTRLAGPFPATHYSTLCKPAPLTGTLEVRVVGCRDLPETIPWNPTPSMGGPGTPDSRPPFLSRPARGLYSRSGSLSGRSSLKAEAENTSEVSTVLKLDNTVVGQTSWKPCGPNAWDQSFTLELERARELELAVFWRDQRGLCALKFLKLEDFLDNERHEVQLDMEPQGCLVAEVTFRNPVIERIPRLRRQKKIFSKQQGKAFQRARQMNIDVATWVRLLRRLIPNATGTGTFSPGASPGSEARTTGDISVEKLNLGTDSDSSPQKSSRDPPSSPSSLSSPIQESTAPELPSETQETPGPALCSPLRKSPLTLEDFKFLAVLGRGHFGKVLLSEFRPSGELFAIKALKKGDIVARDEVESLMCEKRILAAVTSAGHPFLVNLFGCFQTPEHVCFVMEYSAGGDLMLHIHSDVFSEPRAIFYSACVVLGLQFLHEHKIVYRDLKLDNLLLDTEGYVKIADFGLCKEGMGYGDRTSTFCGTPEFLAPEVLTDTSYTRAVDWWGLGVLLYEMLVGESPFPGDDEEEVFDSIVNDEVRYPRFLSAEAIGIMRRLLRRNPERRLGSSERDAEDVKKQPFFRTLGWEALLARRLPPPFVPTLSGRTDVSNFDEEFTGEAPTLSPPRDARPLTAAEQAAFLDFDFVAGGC

[6] = target: T2, Protein kinase C beta type (Homo sapiens, UniProt P05771); test: Inhibition of human PKCbeta1 in presence of ATP
T2 sequence (P05771 whole entry): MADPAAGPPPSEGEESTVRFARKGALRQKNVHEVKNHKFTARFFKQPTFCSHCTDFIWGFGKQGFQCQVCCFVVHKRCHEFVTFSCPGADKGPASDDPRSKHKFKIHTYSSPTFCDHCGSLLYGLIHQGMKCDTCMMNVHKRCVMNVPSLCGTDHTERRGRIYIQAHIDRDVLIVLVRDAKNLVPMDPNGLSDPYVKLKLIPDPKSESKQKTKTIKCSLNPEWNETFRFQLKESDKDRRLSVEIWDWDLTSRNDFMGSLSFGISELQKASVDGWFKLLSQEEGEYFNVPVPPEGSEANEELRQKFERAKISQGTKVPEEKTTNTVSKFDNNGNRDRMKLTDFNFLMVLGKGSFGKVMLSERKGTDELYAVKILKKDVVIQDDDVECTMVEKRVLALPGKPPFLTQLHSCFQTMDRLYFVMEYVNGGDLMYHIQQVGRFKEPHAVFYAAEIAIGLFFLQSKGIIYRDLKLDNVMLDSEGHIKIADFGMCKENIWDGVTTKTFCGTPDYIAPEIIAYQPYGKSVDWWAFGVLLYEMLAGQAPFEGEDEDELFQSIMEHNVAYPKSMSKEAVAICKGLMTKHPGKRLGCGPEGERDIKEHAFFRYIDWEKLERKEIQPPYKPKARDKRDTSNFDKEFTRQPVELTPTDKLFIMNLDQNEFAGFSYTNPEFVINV

[7] = target: AMP-activated protein kinase (AMPK) alpha-1/beta-1/gamma-1 (Homo sapiens, UniProt P54619+Q13131+Q9Y478); test: Inhibition of human AMPK alpha1/beta1/gamma1 in presence of ATP by cellular assay; format: protein-complex assay
AMP-activated protein kinase (AMPK) alpha-1/beta-1/gamma-1, sequence (P54619 whole entry): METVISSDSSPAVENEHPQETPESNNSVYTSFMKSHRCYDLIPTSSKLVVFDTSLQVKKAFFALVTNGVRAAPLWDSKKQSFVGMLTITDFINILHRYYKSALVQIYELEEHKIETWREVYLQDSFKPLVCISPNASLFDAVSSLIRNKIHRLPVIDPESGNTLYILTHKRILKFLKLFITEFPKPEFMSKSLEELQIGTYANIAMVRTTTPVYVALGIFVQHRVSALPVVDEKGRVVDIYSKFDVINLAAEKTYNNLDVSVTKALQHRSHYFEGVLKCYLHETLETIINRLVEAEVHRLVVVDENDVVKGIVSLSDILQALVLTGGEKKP
AMP-activated protein kinase (AMPK) alpha-1/beta-1/gamma-1, sequence (Q9Y478 whole entry): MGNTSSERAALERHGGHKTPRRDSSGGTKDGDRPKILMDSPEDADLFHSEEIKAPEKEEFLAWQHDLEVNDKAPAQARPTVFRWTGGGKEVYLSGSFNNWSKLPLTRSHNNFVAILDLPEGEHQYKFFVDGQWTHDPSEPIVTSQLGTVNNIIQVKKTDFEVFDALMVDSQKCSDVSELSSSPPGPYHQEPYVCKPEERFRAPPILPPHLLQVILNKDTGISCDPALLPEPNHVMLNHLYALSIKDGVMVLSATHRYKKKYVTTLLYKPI
AMP-activated protein kinase (AMPK) alpha-1/beta-1/gamma-1, sequence (Q13131 whole entry): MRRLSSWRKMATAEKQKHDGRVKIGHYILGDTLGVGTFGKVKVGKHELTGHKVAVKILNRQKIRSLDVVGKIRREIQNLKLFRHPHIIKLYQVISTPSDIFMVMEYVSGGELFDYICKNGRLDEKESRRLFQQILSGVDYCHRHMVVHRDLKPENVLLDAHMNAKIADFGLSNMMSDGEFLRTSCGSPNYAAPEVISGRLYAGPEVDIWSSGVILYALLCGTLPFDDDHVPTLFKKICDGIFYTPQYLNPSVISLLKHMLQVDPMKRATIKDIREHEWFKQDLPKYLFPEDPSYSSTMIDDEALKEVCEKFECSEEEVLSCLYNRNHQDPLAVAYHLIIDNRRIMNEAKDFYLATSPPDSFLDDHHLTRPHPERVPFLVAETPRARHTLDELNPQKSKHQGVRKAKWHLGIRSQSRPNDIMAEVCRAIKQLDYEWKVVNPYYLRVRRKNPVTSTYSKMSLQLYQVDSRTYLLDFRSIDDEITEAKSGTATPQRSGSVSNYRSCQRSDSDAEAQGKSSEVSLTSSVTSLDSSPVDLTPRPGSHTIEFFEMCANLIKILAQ

[8] = target: T1, Protein kinase C theta type; test: Inhibition of human PKCtheta in presence of ATP by cellular assay
Target sequence in this assay (Q04759 whole entry): as the sequence (Q04759 whole entry, looked up) above

[9] = target: T2, Protein kinase C beta type; test: Inhibition of human PKCbeta-II in presence of ATP by cellular assay
[10] = target: Ribosomal protein S6 kinase alpha-2 (Homo sapiens, UniProt Q15349); test: Inhibition of human RSK3 in presence of ATP by cellular assay
Ribosomal protein S6 kinase alpha-2, sequence (Q15349 whole entry): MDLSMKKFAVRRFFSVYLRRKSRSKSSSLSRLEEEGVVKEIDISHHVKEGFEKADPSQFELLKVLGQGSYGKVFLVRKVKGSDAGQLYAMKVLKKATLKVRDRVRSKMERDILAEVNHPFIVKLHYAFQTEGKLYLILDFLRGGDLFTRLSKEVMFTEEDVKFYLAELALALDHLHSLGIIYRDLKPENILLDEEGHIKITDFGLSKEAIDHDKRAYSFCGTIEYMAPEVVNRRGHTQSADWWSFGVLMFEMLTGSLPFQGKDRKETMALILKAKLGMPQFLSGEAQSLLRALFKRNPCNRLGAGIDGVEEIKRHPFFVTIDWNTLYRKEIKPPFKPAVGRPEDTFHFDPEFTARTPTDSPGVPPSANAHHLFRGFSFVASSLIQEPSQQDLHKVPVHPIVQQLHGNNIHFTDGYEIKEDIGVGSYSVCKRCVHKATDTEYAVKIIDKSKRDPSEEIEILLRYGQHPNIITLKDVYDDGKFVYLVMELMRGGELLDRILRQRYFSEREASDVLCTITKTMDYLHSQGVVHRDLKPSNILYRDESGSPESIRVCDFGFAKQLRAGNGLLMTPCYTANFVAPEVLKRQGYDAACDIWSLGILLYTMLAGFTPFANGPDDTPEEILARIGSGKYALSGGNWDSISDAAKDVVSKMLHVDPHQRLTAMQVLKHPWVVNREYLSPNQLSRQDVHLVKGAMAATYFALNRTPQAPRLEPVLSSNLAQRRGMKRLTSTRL

HCT-116 [11] = test: Induction of apoptosis in human HCT-116 cells at 100 nM measured after 48 hrs by fluorescence activated cell sorter analysis; format: functional, cell-based
[12] = target: Tumour suppressor p53/oncoprotein Mdm2 (Homo sapiens, UniProt P04637+Q00987); test: Inhibition of YFP/YFP variant coding sequence fused p53/Mdm2 (unknown origin) expressed in HEK293 cells incubated for 8 to 24 hrs by fluorescence based analysis; format: cell-based
HCT-116 [13] = test: Downregulation of camptothecin-induced p21 waf1/cip1 level in human HCT-116 cells at 1 uM preincubated with compound for 15 mins followed by camptothecin stimulation and measured after 20 hrs by Western blot analysis; format: functional, cell-based; conditions: time 20.25 hrs
M24met = test: Antitumor activity against human M24met cells xenografted in nude mouse assessed as tumor growth inhibition at 15 mg/kg, po administered once daily for 9 to 18 days relative to control; format: functional; conditions: time 9-18 day, read-out: TGI
[14] = Drug concentration in nude mouse plasma xenografted with human HCT-116 cells at 1.1 mg/kg administered via pump for 9 days by LC-MS/MS analysis; format: ADME, organism-based; conditions: time 9 day
HCT-116 [15] = test: Antitumor activity against human HCT-116 cells xenografted in nude mouse assessed as inhibition of [3H]FLT uptake at 25 mg/kg, po administered once a day for 1 day and measured after 2 hrs post [3H]FLT administration by scintillation counter analysis relative to control; format: functional; conditions: HCT-116, 24 h
Summary of the method: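 HCT116 xenograft mice (tumors 300–350 mm3, n = 5 per group) received oral vehicle or compound, with harvests on days 2, 3 and 6. Isoflurane-anesthetized mice were given [3H]FLT (15 nCi/g, i.p.) 2 h before killing. Tumor and liver were weighed, solubilized and scintillation-counted. SUV = C/(ID/W), and uptake is reported as the tumor-to-liver SUV ratio.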

HCT-116 [16] = test: Antitumor activity against human HCT-116 cells xenografted in nude mouse assessed as reduction in GSK3beta phosphorylation at S21 residue at 15 to 150 mg/kg/day administered via pump for 18 hrs by Reverse-Phase protein array analysis; format: functional, organism-based; conditions: dose 15-150 mg/kg/day

`Cc1nc(Nc2n[nH]c3c2CN(C(=O)N[C@H](CN(C)C)c2ccccc2)C3(C)C)c2sccc2n1` [PF-03758309] showed an IC50 (SW-403) of 2.2 nM, an IC50 (Caco-2) of 10000 nM and an IC50 (NCI-H1581) of 0.6 nM. The IC50 (NCI-H82) was 2.1 nM, the IC50 (NCI-H2087 [1]) was 4.3 nM and the IC50 (NCI-H441) was 9.2 nM. It also gave an IC50 (NCI-H358) of 11 nM, an IC50 (NCI-H23) of 25 nM and an IC50 (Calu-1) of 167 nM. It also gave an IC50 (PSN1) of 34 nM, an IC50 (PaTu 8988t) of 73 nM and an IC50 (HuP-T3) of 280 nM. For the same compound, the IC50 (NCI-H1395) was 7.62 nM, the IC50 (NCI-H1650) was 5.57 nM and the IC50 (NCI-H2087 [2]) was 1.36 nM. For the same compound, the IC50 (SK-BR-3) was 132 nM, the inhibition [3] was 103% and the inhibition [4] was 98%. The inhibition [5] was 86%, the IC50 [6] was 280 nM and the IC50 [7] was 40 nM. The IC50 [8] was 568 nM, the IC50 [9] was 1390 nM and the IC50 [10] was 1960 nM. The Activity (HCT-116 [11]) was “Active”, the IC50 [12] was 5.6 nM and the Activity (HCT-116 [13]) was “Active”. For the same compound, the inhibition in vivo at 15 mg/kg (M24met) was 72%, the concentration at 216 h [14] was 5.6 ng/mL and the inhibition in vivo at 25 mg/kg (HCT-116 [15]) was 33.8%. The Activity (HCT-116 [16]) was “Active”.
